DNMT1 block = blocks human DNA methyltransferase DNMT1 | P26358 | DNMT1 molecular beacon, Hinp1I cleavage, fluorescence | inhibition (reported as % activation of signal), % at 10 µM | hit rate 0.83% among 360,000 | AID 588458; in the data active = inhibition above about 50%
Scp1 inh = inhibitors of human Scp-1 phosphatase; Q9GZU7; AID 493091; hit rate 0.88% among 340,000; Recombinant Scp1, phosphopeptide, malachite green phosphate absorbance; inhibition, % at 20 µM;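 active = inhibition above about 50% at 20 µM, limit read from the data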
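System: truncated SCP-1 phosphatase (76-261aa); medium: Tris acetate buffer pH 5.5 with MgCl2 and Tween-20; incubation: 45 min room-temperature reaction, 5 min colour, 30 min stabiliser; compound: single 20 µM dose, 1% DMSO; reagent: Phosphorylated 17-residue peptide substrate; read-out: % inhibition at 20 µM; technique: colorimetric free-phosphate detection, absorbance 630 nm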
NadD inh = blocks S. aureus nicotinate mononucleotide adenylyltransferase; purified NadD enzyme, colorimetric absorbance read-out; inhibition, % at 20 µM; hit rate 0.78% among 360,000; in the data active = inhibition above about 26%
LMPTP inh = LMPTP (human) inhibition; P24666; recombinant LMPTP-A, OMFP fluorogenic substrate, fluorescence intensity; inhibition, % at 20 µM; hit rate 0.22% among 360,000;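 active = compounds that cut the enzyme signal by at least half of the control window in the single-dose screen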
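Test system: LMPTP-A, protein tyrosine phosphatase of low molecular weight; Input: 0.625 nM enzyme; Incubation: 50 min dark incubation at room temperature; Signal: endpoint fluorescence intensity from OMFP dephosphorylation; Read-out basis: % inhibition versus control wells.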
SUMO1 PPI mod = modulators of human SUMO1-mediated protein-protein interactions | P63165 | SUMO1 binding to a labelled peptide, TR-FRET, 1 h | inhibition, % at 20 µM | hit rate 0.33% among 360,000 | AID 602429; in the data active = inhibition above about 37%
Target sequence (P63165 whole entry, looked up): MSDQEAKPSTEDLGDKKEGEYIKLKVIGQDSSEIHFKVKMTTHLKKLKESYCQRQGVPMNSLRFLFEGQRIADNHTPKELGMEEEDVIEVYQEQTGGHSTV
STEP block = inhibitors of human striatal-enriched phosphatase STEP; P54829; recombinant STEP, OMFP fluorogenic substrate, fluorescence; inhibition, % at 20 µM; hit rate 0.25% among 360,000; AID 588621;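 active = inhibition at 20 µM, scaled per plate between control wells, above about 37%, limit read from the data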
Target sequence (P54829 whole entry, looked up): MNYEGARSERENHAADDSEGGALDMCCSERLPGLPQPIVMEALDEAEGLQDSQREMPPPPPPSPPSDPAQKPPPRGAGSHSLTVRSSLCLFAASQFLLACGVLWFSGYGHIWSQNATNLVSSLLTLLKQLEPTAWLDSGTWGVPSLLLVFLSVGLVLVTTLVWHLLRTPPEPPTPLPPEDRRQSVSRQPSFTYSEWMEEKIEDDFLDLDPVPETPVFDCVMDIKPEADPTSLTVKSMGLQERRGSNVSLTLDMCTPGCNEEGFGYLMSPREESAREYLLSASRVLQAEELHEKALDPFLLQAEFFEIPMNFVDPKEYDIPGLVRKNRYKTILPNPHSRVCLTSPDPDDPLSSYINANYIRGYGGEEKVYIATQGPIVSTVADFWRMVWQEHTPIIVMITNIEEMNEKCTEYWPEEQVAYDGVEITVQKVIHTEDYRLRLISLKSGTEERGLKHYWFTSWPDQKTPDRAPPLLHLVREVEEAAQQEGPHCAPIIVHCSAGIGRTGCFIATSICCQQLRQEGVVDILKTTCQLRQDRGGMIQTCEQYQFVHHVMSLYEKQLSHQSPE
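Test system: STEP tyrosine phosphatase / Reagent: OMFP at 25 µM / Doses: 20 µM, 1% DMSO / Read-out: percent inhibition scaled to no-enzyme and uninhibited-enzyme controls, plate-pattern corrected / Detection: FITC-channel fluorescence of OMFP product / Medium: Bis-Tris buffer pH 6.0, 2.5 mM DTT, 0.005% Tween 20 / Schedule: 20 min at room temperature, dark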
Numbers stand for hits. In the library only some 2.4% were active in any assay of this set; here they are far more common.

`CCc1ccc(Nc2n[n+](-c3ccccc3)c(-c3c(Cl)cccc3Cl)s2)cc1` gave DNMT1 block inactive, Scp1 inh inactive, NadD inh inactive, LMPTP inh 71, SUMO1 PPI mod inactive and STEP block inactive.
For O=C(Cc1nnc(NC(=O)c2ccccc2)s1)N/N=C\c1ccc(O)c(O)c1 the results were DNMT1 block 59.2, Scp1 inh inactive, NadD inh inactive, LMPTP inh inactive, SUMO1 PPI mod inactive and STEP block inactive.
`Cc1ccc2nc(-c3cc(-c4ccccc4)no3)cn2c1` gave DNMT1 block inactive, Scp1 inh inactive, NadD inh inactive, LMPTP inh inactive, SUMO1 PPI mod 62 and STEP block inactive.
Screening COCCN(C(=O)CSc1ccc2c(c1)OCCO2)c1c(N)n(CC(C)C)c(=O)[nH]c1=O returned DNMT1 block inactive, Scp1 inh inactive, NadD inh inactive, LMPTP inh inactive, SUMO1 PPI mod inactive and STEP block inactive.
NS(=O)(=O)c1ccc2c(c1)C1C=CCC1C(C1CC=CCC1)N2 (stereo not given) was read as DNMT1 block inactive, Scp1 inh inactive, NadD inh 38.6, LMPTP inh inactive, SUMO1 PPI mod inactive and STEP block inactive.
`N#Cc1ccc2[nH]c(CO)c(-c3ccccc3)c2c1` gave DNMT1 block inactive, Scp1 inh inactive, NadD inh inactive, LMPTP inh inactive, SUMO1 PPI mod inactive and STEP block inactive.
Cc1nc2cc(NC(=O)c3ccc(Br)s3)ccc2s1 was read as DNMT1 block inactive, Scp1 inh inactive, NadD inh inactive, LMPTP inh inactive, SUMO1 PPI mod inactive and STEP block 41.
Screening NS(=O)(=O)c1ccc(N=Nc2c(-c3ccccc3)[nH]n(-c3nc(-c4ccccc4)cs3)c2=O)cc1 returned DNMT1 block inactive, Scp1 inh inactive, NadD inh 37, LMPTP inh inactive, SUMO1 PPI mod inactive and STEP block inactive.
Screening COc1ccc(C2C(C#N)=C(N)Oc3c2ccc2cccnc32)cc1OC (stereo not given) returned DNMT1 block inactive, Scp1 inh inactive, NadD inh inactive, LMPTP inh inactive, SUMO1 PPI mod inactive and STEP block inactive.
`Fc1cccc(NC(=S)NCc2ccc(Cl)cc2)c1` gave DNMT1 block inactive, Scp1 inh inactive, NadD inh inactive, LMPTP inh inactive, SUMO1 PPI mod inactive and STEP block inactive.
For CCN1C[C@@H]2[C@@H]3C(=O)N(C)C(=O)[C@@H]3[C@](CC)(C1=O)N2C(=O)c1ccc(C)cc1 the results were DNMT1 block inactive, Scp1 inh inactive, NadD inh inactive, LMPTP inh inactive, SUMO1 PPI mod inactive and STEP block inactive.
For Cc1cc([N+](=O)[O-])nn1CC(=O)N1c2ccccc2CC1C (stereo not given) the results were DNMT1 block inactive, Scp1 inh inactive, NadD inh inactive, LMPTP inh inactive, SUMO1 PPI mod inactive and STEP block inactive.
For Cc1cccn2c(=O)c3cc(C(=O)NCCc4ccccc4)c(=N)n(CCCn4ccnc4)c3nc12 the results were DNMT1 block inactive, Scp1 inh inactive, NadD inh inactive, LMPTP inh 64, SUMO1 PPI mod inactive and STEP block inactive.
Screening COc1ccc(-c2nnc(SCC(=O)Nc3ncc(C)s3)n2-c2ccccc2)cc1OC returned DNMT1 block inactive, Scp1 inh inactive, NadD inh inactive, LMPTP inh inactive, SUMO1 PPI mod inactive and STEP block inactive.
For CN(C)CCNc1ccc2ncn3c4ccc(O)cc4c(=O)c1c23 the results were DNMT1 block 86, Scp1 inh inactive, NadD inh inactive, LMPTP inh 63, SUMO1 PPI mod inactive and STEP block inactive.
COc1cc(/C=C(\C#N)C(=O)NC(C)C)ccc1OCc1ccc(C(=O)O)cc1 was read as DNMT1 block inactive, Scp1 inh inactive, NadD inh inactive, LMPTP inh inactive, SUMO1 PPI mod inactive and STEP block inactive.
CC[n+]1cccc(-c2nc3ccccc3s2)c1 was read as DNMT1 block inactive, Scp1 inh inactive, NadD inh inactive, LMPTP inh inactive, SUMO1 PPI mod inactive and STEP block inactive.
Screening CC1CCc2c(sc3ncn(CC(=O)N=Nc4c(O)[nH]c5ccccc45)c(=O)c23)C1 (stereo not given) returned DNMT1 block 53.5, Scp1 inh inactive, NadD inh inactive, LMPTP inh inactive, SUMO1 PPI mod inactive and STEP block inactive.
Screening COC(=O)c1ccccc1-c1c2ccc(=N)cc-2oc2cc(N)ccc12 returned DNMT1 block active, Scp1 inh inactive, NadD inh inactive, LMPTP inh inactive, SUMO1 PPI mod inactive and STEP block inactive.
For O=C1/C(=C\c2cccc(O)c2O)SC(=S)N1Cc1ccccc1 the results were DNMT1 block inactive, Scp1 inh inactive, NadD inh inactive, LMPTP inh inactive, SUMO1 PPI mod inactive and STEP block inactive.
Screening Cc1ccc(NC(=O)c2ccc(Br)o2)cc1S(=O)(=O)N(C)C returned DNMT1 block inactive, Scp1 inh inactive, NadD inh inactive, LMPTP inh inactive, SUMO1 PPI mod inactive and STEP block inactive.
O=C(O)c1ccc(-c2ccc(/C=C3\NC(=O)N(Cc4ccc(Cl)cc4)C3=O)o2)cc1 was read as DNMT1 block inactive, Scp1 inh inactive, NadD inh inactive, LMPTP inh inactive, SUMO1 PPI mod inactive and STEP block inactive.
Cc1ccc(-n2nc3c(N4CCC(C(=O)NCc5ccc(C)o5)CC4)nnc(C)c3c2C)cc1 was read as DNMT1 block inactive, Scp1 inh inactive, NadD inh inactive, LMPTP inh 65, SUMO1 PPI mod inactive and STEP block inactive.
Screening Cc1cccc2cc(/C=C3\N=C(c4ccccc4)OC3=O)c(N3CCOCC3)nc12 returned DNMT1 block inactive, Scp1 inh inactive, NadD inh 32, LMPTP inh inactive, SUMO1 PPI mod inactive and STEP block inactive.
`CN1CCc2cc3c(c4c2[C@H]1[C@H](O)c1ccccc1-4)OCO3` gave DNMT1 block 70, Scp1 inh inactive, NadD inh inactive, LMPTP inh inactive, SUMO1 PPI mod inactive and STEP block inactive.
For Cc1ccc(C(=O)COC(=O)c2ccc(Cl)c(N)c2)s1 the results were DNMT1 block inactive, Scp1 inh inactive, NadD inh inactive, LMPTP inh inactive, SUMO1 PPI mod inactive and STEP block inactive.
For O=c1[nH]nc(-c2ccccc2)c2ccccc12 the results were DNMT1 block inactive, Scp1 inh inactive, NadD inh inactive, LMPTP inh inactive, SUMO1 PPI mod inactive and STEP block inactive.
Screening CC(C)C(=O)Nc1ccc(C(=O)N/N=C/C2CC3C=CC2C3)cc1 (stereo not given) returned DNMT1 block inactive, Scp1 inh inactive, NadD inh inactive, LMPTP inh inactive, SUMO1 PPI mod 40 and STEP block inactive.
Screening O=c1nc2c(-c3cccc(Br)c3)n[nH]n2c2ccccc12 returned DNMT1 block inactive, Scp1 inh inactive, NadD inh inactive, LMPTP inh inactive, SUMO1 PPI mod 45 and STEP block inactive.

Assay outcomes deposited in PubChem by Sanford-Burnham Center for Chemical Genomics.
